# Screening results: PubChem BioAssay, several laboratories
# Shown are actives, neighbours in structure and some others; about 2.2% of the full set was active somewhere.
# PglD inh – PglD (C. jejuni) enzyme inhibition. purified PglD enzyme, DTNB colorimetric CoA detection. inhibition, % at 12.5 µM. actives 0.098% (n = 360,000); in the data active = inhibition above about 16%, passing the limit was not always enough
# rRNA inh HTS – selective bacterial rRNA inhibition in E. coli. E. coli WT GFP vs humanized-ribosome RFP mutants, fluorescence, 24 h; active compounds read low; DMSO median 0, no signal -100. GFP signal change (wild-type ribosome), % (test concentration not listed). actives 1.6% (n = 350,000);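 active = significant combined selectivity score with lowered wild-type GFP, culture density cut under 30%, mutant RFP and density less affected; inactive = any of these conditions unmet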
# Cneo AK release – causes C. neoformans cell lysis. adenylate kinase release luminescence, 4 h; normalised: neutral wells 0, clomiphene wells 100. lysis activity, % at 15 µM. actives 0.2% (n = 360,000);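 active = mean lysis activity across replicates of at least 80%, whatever share of replicates individually reach that level; inactive = mean lysis activity below 80%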
#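 Material – log-phase Cryptococcus neoformans yeast cells · Input – 5 × 10^6 yeast cells/mL · Medium – fresh YPD growth medium · Doses – single compound concentration per well · Timing – static 4 h at 37 °C with compound, 1 h detection · Detection – adenylate kinase release luminescence · Read-out – signal increase indicating cell lysis · Control set – Clomiphene as positive lysis control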
# CR mimetic SO – lowers age-related superoxide in aged yeast cells. S. cerevisiae aged cells, superoxide DHE fluorescence; active compounds read low. superoxide response (% of plate mean), % at 10 µM. actives 0.18% (n = 330,000). AID 2690;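 active = superoxide response under a set limit, about three screen SD below normal, cut at about 65% in these data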;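 also: yeast aged for seven days with compound at 30 °C before DHE staining; 100% = average MFI of all compound-treated wells on the plate with controls excluded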
# Mot1-301 SUMO – inhibitors of SUMOylation pathway: yeast Mot1-301 growth rescue | S. cerevisiae Mot1-301 growth rescue, ATP luminescence, 38.5C; percent above DMSO median, 100 means doubled | growth rescue, % at 18.8 µM | actives 1% (n = 320,000);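 active = every valid replicate shows activation above 250% relative to neutral control wells; inactive = the rest, any valid replicate at or below 250%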;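 also: OY570 slx delta 5 strain wells were the positive control but not used for scaling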
# Numbers without * were called inactive; x = no result shown.
SMILES,PglD inh,rRNA inh HTS,Cneo AK release,CR mimetic SO,Mot1-301 SUMO
O=C(COC(=O)c1c[nH]c(=O)[nH]c1=O)Nc1ccccc1Br,-3.9,7.3,-0.7,95.6,807.7*
CC(=NNc1nc2ccccc2o1)c1cc2ccccc2cn1,x,-21.8*,x,x,x
c1ccc(COc2ccc(OCCN3CCCC3)cc2)cc1,x,x,x,80.5,334.0
COCC(=O)N1CCCCN2[C@@H](CO)[C@H](c3ccc(-c4cccc(C)c4)cc3)[C@@H]2C1,0.5,2.1,-1.6,x,x
C[C@H](O)C#Cc1ccc([C@@H]2[C@@H](CO)N3CCCCN(CC4CC4)C[C@H]23)cc1,4.6,-0.5,-3.2,x,x
O=C(/C=C/c1ccccc1[N+](=O)[O-])OCC(=O)c1ccccc1,x,-21.5*,x,107.3,8.9
CO[C@H]1CC[C@@H]2CCOc3c(C#N)cccc3C(=O)N(C)C[C@H](OC)[C@@H](C)C(=O)N(C)C[C@@H]1O2,0.0,0.9,86.1*,x,x
C[C@H]1CN([C@@H](C)CO)C(=O)c2c(c3ccccc3n2C)-c2ccccc2CO[C@H]1CN(C)Cc1ccc2c(c1)OCCN2C,x,-7.6,x,x,x
CC1(C)CC(=O)/C(=N/Nc2ccc(Cl)cc2)CO1,1.2,0.9,-2.8,109.1,274.9*
CCN1[C@@H]2Cn3c(ccc(/C=C/c4ccccc4)c3=O)[C@H]1[C@@H](C(=O)N1CCCCC1)[C@@H]2CO,x,-0.1,x,x,x
C[C@H](O)C#Cc1cnc2c(c1)C(=O)N([C@H](C)CO)C[C@@H](C)[C@H](CN(C)C(=O)Cc1ccccn1)O2,1.5,1.5,1.5,x,x
CCC(=O)N1[C@@H]2c3ccc(C4=CCCC4)c(=O)n3C[C@@H]2[C@@H](CO)[C@@H]1C(=O)NCc1ccccc1,3.1,0.8,4.5,x,x
COc1cccc(-c2cn(CC[C@@H]3CC[C@H](NC(C)=O)[C@@H](CO)O3)nn2)c1,0.9,2.6,94.1*,x,x
CN(C)CC(=O)Nc1ccc2c(c1)[C@@H]1C[C@@H](CC(=O)NCC3CC3)O[C@@H](CO)[C@@H]1O2,3.0,4.6,0.5,x,x
O=C(NC(=S)Nc1ccc(Br)cc1)C1CCC1,3.8,-7.5,146.3*,92.0,66.5
ONC(=Nc1ccccc1Cl)c1ccccc1Cl,3.7,-31.5*,5.1,97.7,96.5
CC1CN(CC(O)COc2ccc(C(C)C)cc2)CC(C)O1 (stereo not given),-2.1,x,0.0,119.8,326.2*
COc1ccc(NC(=O)N(C)C[C@@H]2OCCCC[C@@H](C)Oc3ccc(NC(=O)c4ccccc4)cc3C(=O)N([C@@H](C)CO)C[C@@H]2C)cc1,x,4.3,x,x,x
CC(c1nnnn1C1CCCCC1)N(Cc1ccccc1)Cc1cccnc1 (stereo not given),1.6,x,-22.1,100.4,278.4*
O=C(C[C@@H]1C[C@@H]2c3cc(NC(=O)Nc4ccc(C(F)(F)F)cc4)ccc3O[C@@H]2[C@@H](CO)O1)NCc1cc(F)ccc1F,3.7,-3.5,30.8,x,x
COc1ccccc1CCNC(=O)c1cccc(NC(=O)CC2SC(N3CCCCC3)=NC2=O)c1 (stereo not given),-1.4,-21.1*,-0.2,x,x
O=C(Nc1ccc(F)cc1)N[C@@H]1CC[C@@H](CCn2cc(-c3ccccc3F)nn2)O[C@@H]1CO,-0.2,1.4,4.2,x,x
CCOc1ccc(S(=O)(=O)Nc2ccc3c(c2)c2c(n3S(=O)(=O)c3ccc(OCC)cc3)CCCC2=O)cc1,x,x,x,98.2,876.9*
COc1ccc(/C=C2/CCc3ccccc3C2=O)cc1OC,-6.7,x,-13.5,87.0,5.7
C[C@@H]1CCCCO[C@@H](CN(C)C)[C@H](C)CN([C@@H](C)CO)C(=O)c2cc(NS(=O)(=O)c3cn(C)cn3)ccc2O1,2.3,4.0,0.7,x,x
SMILES,PglD inh,rRNA inh HTS,Cneo AK release,CR mimetic SO,Mot1-301 SUMO
O=C(Nc1ccc2c(c1)OCO2)c1ccc([N+](=O)[O-])cc1[N+](=O)[O-],6.9,-18.8*,3.0,159.0,12.2
O=C(c1ccccc1)N(Cc1ccccc1)c1ccccn1,7.6,x,-1.5,104.3,60.0
COc1ccc(S(=O)(=O)Nc2ccc3c(c2)C(=O)N([C@@H](C)CO)C[C@H](C)[C@@H](CN(C)C(=O)Cc2ccccc2)OCCCC[C@@H](C)O3)cc1,-0.6,-1.9,-3.1,x,x
CCC(=O)N1C[C@H](C)[C@@H](OC)CN(C)C(=O)c2cc(NC(=O)c3ccccc3)ccc2OC[C@@H]1C,14.3,0.6,-0.5,x,x
Cc1ccc(/C=N/NC(=O)c2cccc(S(=O)(=O)Nc3ccccc3Cl)c2)s1,2.7,-0.6,-0.9,107.4,2.9
COc1ccc(NC(=O)Nc2cccc3c2O[C@H](CN(C)C(=O)NC(C)C)[C@H](C)CN([C@H](C)CO)C3=O)cc1,2.7,0.5,-4.3,x,x
Cc1ccc(S(=O)(=O)Nc2ccc3c(c2)C(=O)N([C@H](C)CO)C[C@@H](C)[C@H](CN(C)S(C)(=O)=O)O3)cc1,1.1,-1.2,-2.8,x,x
COc1cc(NC(=O)C/C(C)=N/NC(=O)C(=O)NC2CCCCC2)c(OC)cc1Cl,x,1.9,x,94.2,x
COc1cccc(S(=O)(=O)Nc2ccc3c(c2)[C@H]2C[C@@H](CC(=O)N[C@@H](C)c4ccccc4)O[C@@H](CO)[C@H]2O3)c1,-4.7,-8.9,-2.7,x,x
O=C(Nc1cccc(Cl)c1N1CCCC1)c1ccc([N+](=O)[O-])o1,-0.8,1.1,-4.8,105.0,-3.2
COC(=O)N/N=C/c1cn(Cc2ccc(Cl)cc2Cl)c2ccccc12,2.6,-27.9*,-3.1,96.9,-14.0
COc1ccc(CN2CCNC(=O)C2CC(=O)NCCCC2CCCC2)c(C)c1C (stereo not given),0.4,-25.6*,1.1,93.2,-3.1
C[C@@H]1CCCCO[C@H](CN(C)C(=O)NC2CCCCC2)[C@H](C)CN([C@@H](C)CO)C(=O)c2cc(NS(C)(=O)=O)ccc2O1,-0.1,-3.8,-0.6,x,x
O=C(Nc1ccc(Oc2cccc(C(F)(F)F)c2)nc1)c1ccco1,4.1,-0.5,4.5,96.7,342.1*
Cn1nnnc1Sc1ncnc2scc(Br)c12,3.9,10.6,-4.8,120.1,342.0*
COc1ccccc1OCCNC(=O)c1ccc(S(=O)(=O)N(C)C)cc1,0.7,-18.0*,-0.3,97.6,-12.6
CC(C)c1c(C(=O)N/N=C/c2cccnc2)nnn1-c1nonc1N,2.0,-20.0*,-1.6,99.8,-6.9
O=C(Cc1ccc(Cl)cc1)NCC(=O)N1CCC2(CC1)NCCc1[nH]cnc12,-1.1,2.5,-10.6,x,x
C[C@@H]1CCCCO[C@@H](CN(C)S(=O)(=O)c2ccc(F)cc2)[C@H](C)CN([C@H](C)CO)C(=O)c2cc(NS(C)(=O)=O)ccc2O1,2.3,0.7,-1.0,x,x
CO[C@H]1CN(C)C(=O)c2cc(C#N)ccc2OCC[C@@H]2CC[C@@H](OC)[C@H](CN(C)C(=O)[C@@H]1C)O2,1.4,5.0,3.9,x,x
O=[N+]([O-])c1ccc(NC(=S)NCc2ccncc2)cc1,x,-28.4*,x,101.3,-23.2
